Screens from PubChem.
An excerpt weighted towards active compounds, which were near 4.6% of everything screened.
TAAR1 antag – antagonists of human TAAR1 | Q96RJ0 | CHO RD-HGA16 TAAR1, Fluo-8 calcium fluorescence, antagonist | inhibition, % at 3 µM | 1.5% of 360,000 active;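 active means inhibition above a per-plate cutoff, the mean inhibition of test compounds on that plate plus 3 SD, cut at about 49% in these data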;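 further: 0% = DMSO plus EC80 beta-PEA response and 100% = DMSO alone without agonist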
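Test system: RD-HGA16 CHO cells with stable hTAAR1 and Gα16 / Probe or stimulus: EC80 β-phenethylamine stimulus / Times: seeding 17-24 h prior, 75-min 37 °C, 30-min RT dye loading / Detection: Fluo-8 calcium-sensitive fluorescence / Read-out basis: % inhibition scaled between DMSO and EC80 PEA controls / Repeats: singlicate, one well per test compound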
OX1R antag-1 – blocks the human orexin 1 receptor | O43613 | CHO/OX1R cells, Fluo-8 calcium fluorescence, orexin A | inhibition, % at 5 µM | 0.43% of 330,000 active | AID 434989;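 active means inhibition above its plate's threshold, mean inhibition of all tested compounds on the plate plus 3 SD, cut at about 37% in these data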;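 further: 0% = orexin A challenge wells and 100% = SB-334867-A antagonist wells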
Target sequence (O43613 whole entry, looked up): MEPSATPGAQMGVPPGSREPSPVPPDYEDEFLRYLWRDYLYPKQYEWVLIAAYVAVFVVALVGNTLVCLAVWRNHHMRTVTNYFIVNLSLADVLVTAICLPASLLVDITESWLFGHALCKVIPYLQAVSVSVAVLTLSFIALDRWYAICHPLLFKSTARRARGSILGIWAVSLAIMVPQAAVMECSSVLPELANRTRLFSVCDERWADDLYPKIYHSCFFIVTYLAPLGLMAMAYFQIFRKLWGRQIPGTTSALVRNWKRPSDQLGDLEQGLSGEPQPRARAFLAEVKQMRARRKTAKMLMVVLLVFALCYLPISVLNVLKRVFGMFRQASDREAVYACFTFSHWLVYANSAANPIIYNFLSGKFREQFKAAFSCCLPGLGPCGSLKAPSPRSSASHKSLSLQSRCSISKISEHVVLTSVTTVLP
GPR7 antagonist – human neuropeptides B/W receptor 1 antagonism. P48145. GPR7-expressing cells, fluorescence antagonist assay. inhibition, % at 4.4 µM. 1.1% of 290,000 active. AID 1861; in the data active means inhibition above about 16%, passing the limit was not always enough;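 further: cells stimulated with the agonist NPW; 0% = agonist with vehicle and 100% = vehicle without agonist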
OX1R antag-2 – blocks the human orexin 1 receptor; O43613; inhibition, % at 6.6 µM; OX1R-expressing cells, FRET antagonist read-out; 1.8% of 330,000 active; in the data active means inhibition mostly above about 38%, no sharp cut-off; inactive means mostly below about 40%;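 further: 0% = agonist challenge alone and 100% = reference antagonist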
TAAR1 agonist – agonists of human TAAR1. Q96RJ0. CHO RD-HGA16 TAAR1, Fluo-8 calcium fluorescence; vehicle wells 0%, saturating PEA agonist 100%. activation, % at 3 µM. 0.99% of 360,000 active;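 active means activation above the mean activation of all test compounds in the run plus 3 SD, cut at about 38% in these data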
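Assay system – CHO-derived RD-HGA16 cells with stable Gα16 and human TAAR1 · Compound dosing – one-point dosing at 3 µM (nominal) · Incubation – 17-24 h seeding, 75 min 37 °C dye, 30 min RT · Measured by – kinetic Fluo-8 calcium fluorescence · Control set – DMSO vehicle as 0%, PEA at EC100 as 100% · Repeats – single well for each compound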
CHO parental Ca – counter-screen: ATP calcium response change in parental CHO cells; parental CHO-K1, ATP-induced calcium, Fluo-8 fluorescence; inhibition, % at 5.6 µM; 0.63% of 330,000 active; AID 463079;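 active means inhibition above that plate's mean sample inhibition plus 3 SD, cut at about 26% in these data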;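 further: 0% = ATP-challenged DMSO wells and 100% = DMSO wells without ATP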
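Assay system: parental CHO cells; Read-out basis: percent inhibition of ATP-evoked calcium rise, normalized to controls; Benchmarks: ATP and no-ATP DMSO wells; Compound dosing: single nominal dose of 5.6 µM per compound; Signal: Fluo-8 calcium dye fluorescence; Also added: ATP as calcium-mobilizing challenge; Repeats: singlicate.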
The depositor's hits bear a star; x = no result shown.

SMILES	TAAR1 antag	OX1R antag-1	GPR7 antagonist	OX1R antag-2	TAAR1 agonist	CHO parental Ca
NC(=O)c1ncn([C@@H]2O[C@H](C(=O)N[C@H](Cc3c[nH]c4ccccc34)C(=O)N3CCN(C(=O)N4CCOCC4)CC3)[C@@H](O)[C@H]2O)n1	-25	x	x	x	2	x
Cn1c2ccccc2c(=O)c2cc(NCCCN3CCOCC3)ccc21	-15	-21	x	59*	6	-28
O=C(NCc1ccco1)c1cccc2c1C(=O)c1ccc(/C=C/c3ccccc3)cc1S2(=O)=O	51*	6	x	16	13	-4
Cc1ccc(-n2c3nc(=O)n(C)c(=O)c-3cc3ccccc32)cc1	-22	-10	-4	50*	-1	-18
N/C(=N\OC(=O)CCCCCN1C(=O)c2ccccc2C1=O)c1ccccc1	12	-9	5	62*	-3	-13
COc1ccc(C(=O)NC(=S)N(C)C2CCCCC2)cc1Br	-38	-12	-3	23	-1	-21
Clc1ccc(CN2CCN(c3ncc(Cc4ccccc4)cn3)CC2)c(Cl)c1	-39	x	x	x	2	x
C[C@H](O)[C@@H]1C(=O)N2CCc3c([nH]c4c(-c5ccccc5)cccc34)[C@@H]2C[C@@H]1N(C)C(=O)c1ccco1	47	x	x	x	15	x
O=C(CCc1ccccc1)NC(NC(=S)Nc1ccc(Cl)cc1)C(Cl)(Cl)Cl (stereo unspecified)	2	33	-6	66	17	41*
COc1ccc(NC(=O)C2(C)CCN2Cc2ccc(OC)c3ccccc23)cc1OC (stereo unspecified)	-6	x	x	x	3	x
CC(C)N1CCCC(C)(C(=O)Nc2nc3ccccc3n2C)C1 (stereo unspecified)	-7	x	x	x	1	x
NS(=O)(=O)c1ccc(Nc2ncccc2[N+](=O)[O-])cc1	12	1	-1	58*	4	4
CCN(CC)CCOc1ccc(C=NNc2nc3c([nH]2)c(=O)n(C)c(=O)n3C)cc1	-11	x	x	x	4	x
C[C@H]1CNCCN1c1ccc(N2CCS(=O)(=O)CC2)c(C#N)c1	7	x	x	x	1	x
CC(CNC(=O)CC[C@H]1O[C@@H](n2ccc(=O)[nH]c2=O)[C@H](O)[C@@H]1O)c1ccccc1 (stereo partly specified)	10	x	x	x	-1	x
COc1ccc(-n2c(=S)[nH]c3cc(C(=O)Nc4cc(C(N)=O)ccc4OC)ccc3c2=O)c(OC)c1	3	0	-11	4	12	-9
COc1cc(CNCCCN2CCOCC2)cc(Br)c1OCc1ccc(Cl)cc1	2	0	59*	6	13	-3
COC(=O)[C@H](CC(C)C)NS(=O)(=O)c1ccccc1	0	-6	-1	6	8	-2
COC(=O)Cn1c(=NC(=O)c2cccc(OC)c2)sc2cc(OC)ccc21	49*	-12	-9	7	6	1
COc1ccccc1CCNC(=O)C1CC(=O)N(c2ccccc2F)C1 (stereo unspecified)	-7	x	x	x	2	x
O=C(c1cccc(S(=O)(=O)N2CCN(c3ccccc3)CC2)c1)N1CCCC(C(F)(F)F)C1 (stereo unspecified)	15	-2	x	21	1	34*
CC(=O)Nc1ccc(Nc2ncnc(N)c2[N+](=O)[O-])cc1	-7	-11	-13	37*	22	-6
CCOC(=O)Cn1c(-c2ccccc2)nc2ccccc2c1=O	11	15	2	75*	20	-29
Cn1ncc2c(N3CCC(Cc4ccccc4)CC3)ncnc21	18	-6	-11	58*	3	15
CN1CCCCC(NC(=O)c2ccc(Cl)cc2Cl)C1=O (stereo unspecified)	-3	x	x	x	0	x
SMILES	TAAR1 antag	OX1R antag-1	GPR7 antagonist	OX1R antag-2	TAAR1 agonist	CHO parental Ca
N#Cc1ccccc1Sc1ccccc1C(=O)Nc1ccc2ccccc2c1	30	3	7	58*	1	2
CC(OC(=O)c1oc2ccccc2c1COc1ccccc1)C(N)=O (stereo unspecified)	-10	-18	-2	18	15	-9
COC(=O)c1cc2c(c3c4ccccc4n(S(=O)(=O)c4ccc(C)cc4)c13)C(=O)N(C)C2	-16	x	x	x	-2	x
O=[N+]([O-])c1ccc2nc(NN=Cc3ccc(O)cc3)sc2c1	51*	x	x	x	12	x
O=C1C=C(Nc2cccc3cccnc23)c2ccccc2C1=O	-8	-10	-11	64*	-1	-8
CC(=O)c1cc(N2CCC(C(=O)O)CC2)ccc1[N+](=O)[O-]	0	-10	-19	67*	9	-18
O=C(/C=C/[C@H]1O[C@@H](n2ccc(=O)[nH]c2=O)[C@H](O)[C@@H]1O)NCc1ccc2c(c1)OCO2	-5	x	x	x	1	x
CCn1nnc(NC(=O)c2ccc([N+](=O)[O-])o2)n1	-23	-3	-9	69*	4	-4
C=CCn1c(SCC(=O)c2cc(C)n(C(C)COC)c2C)nc2sc(C)c(C)c2c1=O (stereo unspecified)	24	-6	-7	10	10	36*
C[C@H](CO)N1C[C@H](C)[C@H](CN(C)S(=O)(=O)c2cccs2)Oc2ncc(-c3cc4ccccc4o3)cc2C1=O	22	x	x	x	5	x
CCOc1cc(/C=N/Nc2ncnc(Cl)c2N)ccc1O	-3	17	-5	54	0	-3
C=C(CN(C)C)C(=O)c1ccc(OC2OC(COC(C)=O)C(OC(C)=O)C(OC(C)=O)C2OC(C)=O)cc1 (stereo unspecified)	60*	x	x	x	13	x
Cc1ccc(NS(=O)(=O)c2ccc(OCC(=O)NCc3ccco3)cc2)cc1	22	-13	4	7	40*	-7
COc1cccc(/C=C2\CC(C)Cc3c2nc2ccccc2c3C(=O)O)c1OC (stereo unspecified)	-9	-20	-2	75*	0	-6
NC(=O)[C@@H]1CCCN1C(=O)[C@@H](Cc1ccccc1)NC(=O)[C@H]1O[C@@H](n2ccc(N)nc2=O)[C@H](O)[C@@H]1O	-4	x	x	x	1	x
COc1ccc2oc(C(=O)c3ccccc3)c(N)c2c1	-5	26	6	64*	6	-11
O=C(Nc1ccc(F)cc1)N[C@H]1CC[C@H](CCNS(=O)(=O)c2cccc(Cl)c2)O[C@@H]1CO	-6	x	x	x	0	x
CCOC(=O)c1sc(NC(=O)c2ccco2)c(C#N)c1C	2	7	3	15	13	-1
O=c1[nH]c(=S)[nH]c2c1C(c1ccc(F)cc1)OC(CCc1ccccc1)C2 (stereo unspecified)	14	x	x	x	11	x
N#Cc1c(-c2ccccc2)nc(-c2ccccc2)nc1N1CCOCC1	17	-19	5	12	41*	-12
O=C(COC(=O)c1ccc(Br)o1)Nc1ccc(Br)cc1	9	-2	x	-3	40*	3
S=C(NCCC(c1ccccc1)c1ccccc1)Nc1ccccc1Cl	50*	-2	21	46	7	-24
